In the library only some 2.3% were active in any assay of this set; here they are far more common.
ARFGAP1 inh – inhibits rat ARF GTPase activating protein 1; inhibition, % at 16.5 µM; AID 651572; actives 0.26% (n = 360,000); Arfgap1-stimulated ARF1 GTP hydrolysis, GDP FP detection;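 active means inhibition above a per-plate limit, mean inhibition of low control wells plus 3 SD, cut at about 25% in these data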
Target sequence (Q62848 1-136 limits assumed): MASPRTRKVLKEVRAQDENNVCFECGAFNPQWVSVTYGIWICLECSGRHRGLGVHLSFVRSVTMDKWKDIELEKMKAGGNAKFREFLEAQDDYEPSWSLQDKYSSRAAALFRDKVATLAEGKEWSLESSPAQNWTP
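Material: rat Arfgap1 GAP domain (His6, aa 1-136), purified enzyme. Also added: human ARF1(Δ1-17)-GTP substrate. Compound dosing: 16.5 µM single point, 1.26% DMSO. Timing: enzyme reaction 120 min at 25 °C after 20 min preincubation. Signal: GDP detection by fluorescence polarization. Read-out basis: percent inhibition of GAP-stimulated GDP formation, scaled between DMSO and no-Arfgap1 medians.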
SKKanGAS inh – blocks kanamycin growth of S. pyogenes SKKanGAS strain. inhibition, % at 7.5 µM. AID 1662. actives 1.3% (n = 300,000). BacTiter-Glo, 6 h;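 active means mean replicate score, as percent of positive control median, at least 50; inconclusive means mean below 50 but one replicate at or above 50; inactive means mean and every replicate below 50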;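 further: strain carries kanamycin resistance gene driven by streptokinase promoter and grows in 40 µg/ml kanamycin; loss of luminescence reflects streptokinase promoter inhibition or plain growth inhibition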
HGIII-sPLA2 inh – Blocks human group III sPLA2 activity; QFRET BODIPY PC-A2 liposome hydrolysis, fluorescence; inhibition, % at 12.2 µM; actives 0.56% (n = 370,000);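 active means inhibition above mean plus 3 SD of compounds lying within the high and low control bounds, cut at about 19% in these data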
Target sequence (Q9NZ20 whole entry, looked up): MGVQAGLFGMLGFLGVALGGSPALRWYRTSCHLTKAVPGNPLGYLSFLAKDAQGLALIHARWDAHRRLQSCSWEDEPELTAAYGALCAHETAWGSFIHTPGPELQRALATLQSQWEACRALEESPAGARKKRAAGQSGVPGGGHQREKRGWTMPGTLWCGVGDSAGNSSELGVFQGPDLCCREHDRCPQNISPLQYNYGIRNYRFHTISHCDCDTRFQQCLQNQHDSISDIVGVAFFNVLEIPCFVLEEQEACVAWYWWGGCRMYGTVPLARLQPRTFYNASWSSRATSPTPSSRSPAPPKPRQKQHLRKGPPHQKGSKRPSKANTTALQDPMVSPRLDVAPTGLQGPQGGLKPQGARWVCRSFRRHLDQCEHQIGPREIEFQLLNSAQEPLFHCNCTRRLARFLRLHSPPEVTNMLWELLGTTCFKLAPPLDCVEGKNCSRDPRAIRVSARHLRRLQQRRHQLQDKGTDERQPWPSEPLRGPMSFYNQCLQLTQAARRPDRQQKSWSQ
ASAP1 inh – blocks human ASAP1-stimulated Arf1 GTP hydrolysis. GDP FP detection. inhibition, % at 16.5 µM. actives 0.19% (n = 360,000). AID 624377; in the data active means inhibition above about 25%
Calb FLC – affects C. albicans growth with fluconazole; actives 0.57% (n = 300,000); growth inhibition, % (concentration not given with the values); C. albicans CaCi-2 + fluconazole, Alamar Blue growth, 48 h;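 active means growth inhibition above about 58% in most replicates, limit read from the data, passing the limit was not always enough; inconclusive means exactly half the replicates above a set limit; inactive means most replicates below a set limit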;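 further: all wells also contain fluconazole at 8 µg/ml as a sub-toxic cotreatment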
sPLA2 confirm – human GIII-sPLA2 inhibition, confirmation | shares compounds with HGIII-sPLA2 inh | recombinant hGIII-sPLA2, BODIPY PC-A2 QFRET fluorescence | inhibition, % at 12.2 µM | actives 34% (n = 2,000) | AID 743280;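 active means mean inhibition across triplicates above the hit cutoff set in the earlier primary screen, cut at about 19% in these data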
BODIPY interf – 535nm fluorescence interference, HGIII-sPLA2 counter-screen. shares compounds with HGIII-sPLA2 inh. actives 8.5% (n = 2,000). AID 743282. inhibition, % at 12.2 µM. BODIPY FL product fluorescence interference, QFRET;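 active means average inhibition above the solvent-only control mean plus 3 SD, cut at about 6% in these data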
BODIPY interf DR – 535nm optical interference dose response, HGIII-sPLA2 counter-screen. shares compounds with HGIII-sPLA2 inh. 240 tested, under 10 active. BODIPY FL product fluorescence interference, cell-free. IC50, µM;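 active means IC50 at or below 10 µM; inactive means IC50 above 10 µM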
Large screens that a line does not name were inactive (follow-up assays come after a bar, where shown).

Cc1cc(N/N=C/c2ccncc2)nc2ccccc12	none
CNc1ncc(C(=O)c2ccccc2)s1	none
COc1ccc2c(c1)[C@@]1(OCCC=C[C@H]1C)C(=O)N2CC1CC1	none (no result: SKKanGAS inh, Calb FLC)
COC(=O)[C@]12C[C@H](CC(=O)NCc3cccc(C(F)(F)F)c3)C(=O)N(CCC3=CCCCC3)C1=C[C@H](C(C)(C)C)O[C@@H]2C	none (no result: SKKanGAS inh, Calb FLC)
Cc1cc2nc(-c3ccc[nH]c3=O)n(Cc3ccccc3F)c2cc1C	HGIII-sPLA2 inh 19 | sPLA2 confirm inactive | BODIPY interf inactive
CCCCCCCCN1C(=O)[C@@H](CC(=O)NCc2ccc(OC)c(OC)c2)C[C@@]2(C(=O)OC)C1=C[C@H](C(C)(C)C)O[C@@H]2C	none (no result: SKKanGAS inh, Calb FLC)
COC(=O)C1=C(C)N(Cc2ccc(C(F)(F)F)cc2)C(=NCc2ccc3c(c2)OCO3)NC1c1ccccc1 (stereo unspecified)	none (no result: SKKanGAS inh, Calb FLC)
c1ccc(N2CCN(c3ccccc3)C2c2cccnc2)cc1	HGIII-sPLA2 inh 24 | sPLA2 confirm inactive | BODIPY interf inactive
CCCCC(=O)NC(c1cccs1)c1cc(Cl)c2cccnc2c1O (stereo unspecified)	SKKanGAS inh 67, HGIII-sPLA2 inh 24, Calb FLC inconclusive | sPLA2 confirm 32 | BODIPY interf inactive | BODIPY interf DR inactive
O=C(NC(=S)N1CCCCCC1)c1cccc([N+](=O)[O-])c1	HGIII-sPLA2 inh 20 (no result: SKKanGAS inh, Calb FLC) | sPLA2 confirm inactive | BODIPY interf inactive
Cc1ccc(-c2c(NC(=O)C3CC3)nc3ncccn23)cc1	none (no result: ARFGAP1 inh, SKKanGAS inh, ASAP1 inh, Calb FLC)
CC(=O)C(C(C)=O)C1(O)C(=O)c2ccccc2C1=O	ARFGAP1 inh 32, HGIII-sPLA2 inh 22, ASAP1 inh 27 | sPLA2 confirm inactive | BODIPY interf inactive
CCCN(CC1CC1)C(=O)c1ccc(CNC(=O)c2cccc(Br)c2)cc1	none (no result: ARFGAP1 inh, SKKanGAS inh, ASAP1 inh, Calb FLC)
COc1ccc(-c2nc(NC(=O)c3ccccc3)sc2-c2ccc([N+](=O)[O-])cc2)cc1	none
O=C1Nc2ccccc2-c2nnnn2C1N1CCCC1 (stereo unspecified)	none (no result: SKKanGAS inh, Calb FLC)
COc1ccc(C(NC(=O)C(C)C)c2ccc3cccnc3c2O)cc1 (stereo unspecified)	SKKanGAS inh 55, HGIII-sPLA2 inh 23, Calb FLC 86 | sPLA2 confirm 19 | BODIPY interf inactive
S=c1[nH]nc(-c2ccc(Cl)cc2Cl)n1Cc1ccccc1	HGIII-sPLA2 inh 19.8 | sPLA2 confirm 28.1 | BODIPY interf inactive | BODIPY interf DR inactive
COC(=O)c1cc2c(c3c4ccccc4n(S(=O)(=O)c4cccc(C)c4)c13)C(=O)N(Cc1ccc(N(C)C)cc1)C2	none (no result: SKKanGAS inh, Calb FLC)
S=c1[nH]nc(-c2ccc3c(c2)OCO3)n1-c1ccccc1	HGIII-sPLA2 inh 25 | sPLA2 confirm 23 | BODIPY interf inactive
O=C(CSc1nnc(COc2ccc(Cl)cc2)n1Cc1ccco1)Nc1ccc(OCc2ccccc2)cc1	none (no result: ARFGAP1 inh, SKKanGAS inh, ASAP1 inh, Calb FLC)
COC(=O)Cn1c2ccccc2c(=O)n1C(C)CBr (stereo unspecified)	none (no result: SKKanGAS inh, Calb FLC)
Cc1ccc(S(=O)(=O)NCC(C)n2cncn2)cc1C (stereo unspecified)	HGIII-sPLA2 inh 20 | sPLA2 confirm inactive | BODIPY interf inactive
O=C(COC(=O)c1ncc(Cl)c(Cl)c1Cl)Nc1cccnc1Cl	HGIII-sPLA2 inh 20 | sPLA2 confirm inactive | BODIPY interf inactive
Cc1cc2nc(-c3ccc[nH]c3=O)n(Cc3ccc(F)cc3)c2cc1C	none
Nc1cccc(Nc2nc(OC(C(F)(F)F)C(F)(F)F)nc(OC(C(F)(F)F)C(F)(F)F)n2)c1	HGIII-sPLA2 inh 28 | sPLA2 confirm 31 | BODIPY interf inactive | BODIPY interf DR inactive
O=C1OCC2=C1C(c1ccc(F)cc1)c1cc3c(cc1N2)OCO3 (stereo unspecified)	none (no result: SKKanGAS inh, Calb FLC)
CC(=O)C1=C(C)N(CC(C)C)C(=S)NC1c1cccc(Cl)c1 (stereo unspecified)	none (no result: SKKanGAS inh, Calb FLC)
Cc1ccc(C(=O)N/N=C\c2ccc([N+](=O)[O-])s2)cn1	none
Cc1cccc(/C=N/NC(=O)c2ccc3c(c2)OCCO3)c1O	SKKanGAS inh 91, HGIII-sPLA2 inh 30 | sPLA2 confirm 19 | BODIPY interf inactive
CCc1cc2c3c(c1)C(C)CC(C)(C)N3C(=O)C2=O (stereo unspecified)	HGIII-sPLA2 inh 27 | sPLA2 confirm inactive | BODIPY interf inactive
O=C(NNc1nc(-c2ccccc2)cs1)c1ccccc1	HGIII-sPLA2 inh 35 | sPLA2 confirm 33 | BODIPY interf 7.3
CC(=O)Nc1ccc(-c2csc(NNC(=O)c3ccc(C)cc3)n2)cc1	HGIII-sPLA2 inh 30 | sPLA2 confirm 23 | BODIPY interf inactive
COc1ccc(CN2C(=O)c3ccccc3C2OC)cc1 (stereo unspecified)	none
Cc1cccc(-n2cnc(C(=O)NNC(=S)Nc3ccc(Cl)cc3)c2)n1	HGIII-sPLA2 inh 34, Calb FLC inconclusive | sPLA2 confirm 59 | BODIPY interf 7.9
CCCC(=O)NC(c1ccco1)c1c(O)ccc2ccccc12 (stereo unspecified)	none
FC(F)(F)c1cccc(Cn2ccc3ccc(-c4ccc5ccn(Cc6cccc(C(F)(F)F)c6)c5c4)cc32)c1	none (no result: ARFGAP1 inh, SKKanGAS inh, ASAP1 inh, Calb FLC)
Cc1cccc(/C=N/NC(=O)c2c(-c3ccccc3)noc2C)c1O	HGIII-sPLA2 inh 34 | sPLA2 confirm inactive | BODIPY interf inactive
COc1ccc(Br)cc1/C=C/C(=O)NCC(=O)O	none
O=[N+]([O-])c1ccc(N/N=C/c2cccc(O)c2O)c(S(=O)(=O)N2CCOCC2)c1	HGIII-sPLA2 inh 31 | sPLA2 confirm 39 | BODIPY interf 15
C=CC[n+]1c(-c2ccccc2)csc1NC(C)(C)C	HGIII-sPLA2 inh 19.5 | sPLA2 confirm 21.2 | BODIPY interf inactive
CC(C)C#Cc1ccc2c(c1)O[C@@H](CN(C)C(=O)c1cnccn1)[C@@H](C)CN([C@@H](C)CO)S2(=O)=O	none (no result: SKKanGAS inh, Calb FLC)
CCC(=O)NC(c1ccco1)c1cc(Br)c2cccnc2c1O (stereo unspecified)	HGIII-sPLA2 inh 23 (no result: SKKanGAS inh, Calb FLC) | sPLA2 confirm inactive | BODIPY interf inactive
C(=C\c1ccc2ccccc2n1)/c1ccccc1	none
CCN(CC)c1ccc(NC(=O)c2ccc3c(c2)OCO3)cc1	HGIII-sPLA2 inh 20 | sPLA2 confirm inactive | BODIPY interf inactive
O=C(NCc1ccccc1)[C@H]1CCCN1C(=O)[C@H]1CCCN1C(=O)c1cccc(Cl)c1	none (no result: SKKanGAS inh, Calb FLC)
N=c1c2c(-c3ccccc3)c(-c3ccccc3)n(CCc3ccccc3)c2ncn1CCO	none (no result: ARFGAP1 inh, SKKanGAS inh, ASAP1 inh, Calb FLC)
CC(=O)OCCCN1CCC2(CCC(c3ccccc3)CC2)C1=O (stereo unspecified)	none (no result: ARFGAP1 inh, SKKanGAS inh, ASAP1 inh, Calb FLC)
Cc1cccc(C)c1NC(=S)NC1CCCCC1	HGIII-sPLA2 inh 24 | sPLA2 confirm 21 | BODIPY interf inactive
CS(=O)(=O)N[C@@H]1C[C@@H]2O[C@@H](CO)CC[C@@H]2O[C@@H]1CCc1ccc(/C=C/c2ccccc2)cc1	none (no result: ARFGAP1 inh, SKKanGAS inh, ASAP1 inh, Calb FLC)
COc1ccc(Cn2ccc3ccc(-c4ccc5ccn(C(=O)c6ccc(C)cc6)c5c4)cc32)cc1	none (no result: ARFGAP1 inh, SKKanGAS inh, ASAP1 inh, Calb FLC)
